# Laboratory results from ChEMBL document CHEMBL5252546, “Salutaxel, a Conjugate of Docetaxel and a Muramyl Dipeptide (MDP) Analogue, Acts as Multifunctional Prodrug That Inhibits Tumor Growth and Metastasis” (J Med Chem, 2018).
# Active and inactive are the calls of the source. The calls are words filed in the database; no cut-off is given here.
# Key:
# 4T1 [1] = assay: Antitumor activity against mouse 4T1 cells implanted in BALB/c mouse assessed as decrease in spleen MMP2 expression level at 5.7 mg/kg,iv administrated once per week for 4 weeks in presence of compound 5b by western blot assay; type: functional, organism-based
# How it was run: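 4T1 cells injected into mammary fat pads of BALB/c mice. Saline vehicle or test article given iv once weekly for 4 weeks. Spleen, lung and tumor lysates immunoblotted for MMP2/MMP9 with β-actin as loading control. Bands averaged over five mice per group, representative of two independent experiments.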
# [2] = Half life in mouse plasma implanted with mouse 4T1 cells at 5.7 mg/kg,iv measured upto 72 hrs; type: ADME, organism-based
# 4T1 [3] = assay: Antitumor activity against mouse 4T1 cells implanted in BALB/c mouse assessed as decrease in tumor MMP9 expression level at 5.7 mg/kg,iv administrated once per week for 4 weeks in presence of compound 5b by western blot assay; type: functional, organism-based
# How it was run: (§1)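 Tumour-bearing BALB/c mice (4T1 cells into mammary fat pad) given iv saline vehicle or test agents once weekly for 4 weeks. Tumours excised and probed by western blot for MMP9, MMP2 and NOD1, β-actin as loading control. Bands averaged over five mice per group; representative of two independent experiments.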
# 4T1 [4] = assay: Antitumor activity against mouse 4T1 cells implanted in BALB/c mouse assessed as increase in tumor NOD1 expression level at 5.7 mg/kg,iv administrated once per week for 4 weeks by western blot assay; type: functional, organism-based; how it was run: as §1
# [5] = Toxicity in BALB/c mouse xenografted with human NCI-H1975 cells assessed as side effects at 5.7 mg/kg,iv administrated once per week for 3 weeks; type: organism-based; settings: in vivo, 504 h
# How it was run: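 Nude BALB/c nu/nu mice received subcutaneous human tumour cells into the right flank. Dosing started at mean tumour volume of 100–120 mm3, iv once weekly for 3 weeks; the taxane arm was an equimolar control. Body weight and overt side effects were monitored. Mean ± SEM, n = 8.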
# [6] = Tmax in Beagle dog at 1 mg/kg,iv measured upto 24 hrs; type: ADME, organism-based, Canis lupus familiaris; settings: in vivo
# [7] = Drug distribution in rat small intestine at 4 mg/kg,iv measured by 0.25 hrs; type: ADME, organism-based; settings: in vivo
# How it was run: (§2)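 Rats received 4 mg/kg iv. Parent drug and released docetaxel were assayed in tissues and plasma from the first sampling at 0.25 h to 24 h. The lower limit of quantitation was 200 ng/g.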
# [8] = Tmax in male rat at 2 mg/kg,iv measured upto 24 hrs; type: ADME, organism-based; settings: in vivo
# 4T1 [9] = assay: Antitumor activity against mouse 4T1 cells implanted in BALB/c mouse assessed as decrease in serum MMP9 level at 20 mg/kg,iv administrated once per week for 4 weeks by ELISA; type: functional, organism-based
# How it was run: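 4T1 fat-pad model in BALB/c mice, iv 5–20 mg/kg once weekly for 4 weeks, with vehicle and naive groups; serum MMP9, TIMP-1, IL-6 and S100A9 measured by mouse ELISA kits.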
# [10] = Stability in mouse plasma assessed as compound remaining at 1 uM incubated for 6 hrs; type: ADME, cell-free
# 4T1 [11] = assay: Antitumor activity against mouse 4T1 cells implanted in BALB/c mouse assessed as decrease in neutrophil in peripheral blood at 20 mg/kg,iv administrated qd for 2 days by blood smear staining microscopic analysis; type: functional, organism-based; settings: time 2.0 day
# How it was run: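 Day 19 after 4T1 implantation, mice randomised into five groups; iv vehicle or 20 mg/kg plus ip C12-iE-DAP (50 μg/mouse) and MDP (100 μg/mouse) once daily for 2 days; blood taken 6 h later; neutrophils/leukocytes counted on stained blood smears at 1000× light microscopy.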
# [12] = Volume of distribution at steady state in female rat at 4 mg/kg,iv measured upto 24 hrs; type: ADME, organism-based; settings: in vivo, read-out: Vdss
# 4T1 [13] = assay: Synergistic antitumor activity against mouse 4T1 cells xenografted with BALB/c mouse assessed as decrease in tumor volume at 10 mg/kg,iv administrated in combination with doxorubicin once per week for 4 weeks; type: functional, organism-based
# [14] = Half life in rat at 2 mg/kg,iv measured upto 24 hrs; type: ADME, organism-based; settings: in vivo
# [15] = Tmax in male Beagle dog at 1 mg/kg,iv measured upto 24 hrs; type: ADME, organism-based, Canis lupus familiaris; settings: in vivo
# [16] = AUC (0-infinity) in male rat at 4 mg/kg,iv measured upto 24 hrs; type: ADME, organism-based; design: time < 24 hrs, dose 4 mg/kg, route iv; settings: in vivo
# How it was run: (§3)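 Single iv dose: rats 2, 4 or 8 mg/kg by intravenous injection; Beagle dogs 1, 2 or 4 mg/kg by intravenous infusion. Plasma concentration–time data were analysed by sex and pooled. Reported parameters: Cmax, Tmax, AUC0−t, AUC0−∞, MRT0−∞, t1/2, CL, Vss, given as mean ± SD.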
# [17] = AUC (0-t) in male Beagle dog at 1 mg/kg,iv measured upto 24 hrs; type: ADME, organism-based, Canis lupus familiaris; design: dose 1 mg/kg, time < 24 hrs, route iv; settings: in vivo; how it was run: as §3
# [18] = AUC (0-t) in male rat at 8 mg/kg,iv measured upto 24 hrs; type: ADME, organism-based; design: time < 24 hrs, dose 8 mg/kg, route iv; settings: in vivo; how it was run: as §3
# [19] = Stability in mouse hepatocyte assessed as compound remaining at 3 uM incubated upto 120 mins; type: ADME, cell-based; settings: hepatocytes, 2 h
# [20] = MRT (0 to infinity) in female rat at 8 mg/kg,iv measured upto 24 hrs; type: ADME, organism-based; settings: in vivo
# [21] = Tmax in male Beagle dog at 2 mg/kg,iv measured upto 24 hrs; type: ADME, organism-based, Canis lupus familiaris; settings: in vivo
# [22] = Tmax in female Beagle dog at 2 mg/kg,iv measured upto 24 hrs; type: ADME, organism-based, Canis lupus familiaris; settings: in vivo
# [23] = AUC (0-infinity) in male Beagle dog at 1 mg/kg,iv measured upto 24 hrs; type: ADME, organism-based, Canis lupus familiaris; design: dose 1 mg/kg, time < 24 hrs, route iv; settings: in vivo; how it was run: as §3
# [24] = Clearance in male Beagle dog at 4 mg/kg,iv measured upto 24 hrs; type: ADME, organism-based, Canis lupus familiaris; settings: in vivo
# How it was run: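 Beagle dogs were given a single iv infusion at 1, 2 or 4 mg/kg. Plasma parent drug and released docetaxel were followed over time. Cmax, Tmax, AUC, MRT, t1/2, CL and Vss were reported by sex and for all dogs combined.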
# [25] = Drug distribution in rat lung at 4 mg/kg,iv measured by 0.25 hrs; type: ADME, organism-based; settings: in vivo; how it was run: as §2
# [26] = AUC (0-infinity) in female Beagle dog at 4 mg/kg,iv measured upto 24 hrs; type: ADME, organism-based, Canis lupus familiaris; design: dose 4 mg/kg, time < 24 hrs, route iv; settings: in vivo; how it was run: as §3
# [27] = Volume of distribution at steady state in male rat at 8 mg/kg,iv measured upto 24 hrs; type: ADME, organism-based; settings: in vivo, read-out: Vdss
# [28] = Clearance in female rat at 2 mg/kg,iv measured upto 24 hrs; type: ADME, organism-based; settings: in vivo
# How it was run: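 Rats were given a single iv injection at 2, 4 or 8 mg/kg. Plasma parent drug and released docetaxel were followed over time. Cmax, Tmax, AUC, MRT, t1/2, CL and Vss were reported for males, females and all animals combined.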
# [29] = Tmax in male Beagle dog at 4 mg/kg,iv measured upto 24 hrs; type: ADME, organism-based, Canis lupus familiaris; settings: in vivo
# [30] = Half life in female Beagle dog at 1 mg/kg,iv measured upto 24 hrs; type: ADME, organism-based, Canis lupus familiaris; settings: in vivo
# [31] = MRT (0 to infinity) in male Beagle dog at 2 mg/kg,iv measured upto 24 hrs; type: ADME, organism-based, Canis lupus familiaris; settings: in vivo
# Cytochrome P450 3A4 = Cytochrome P450 3A4 (Homo sapiens, UniProt P08684); assay: Inhibition of CYP3A4 in human liver microsomes using probe substrate at 0.1 to 100 uM in presence of NADPH; type: ADME, Microsome; settings: dose 0.1-100 µM
# NCI-H460 = assay: Antiproliferative activity against human NCI-H460 cells assessed inhibition of cell growth incubated for 72 hrs by SRB assay; type: functional, cell-based; settings: NCI-H460, 72 h
# [32] = Volume of distribution at steady state in female Beagle dog at 4 mg/kg,iv measured upto 24 hrs; type: ADME, organism-based, Canis lupus familiaris; settings: in vivo, read-out: Vdss
# [33] = Drug metabolism in monkey hepatocytes assessed as docetaxel metabolite formation at 20 uM incubated for 180 mins; type: ADME, cell-based, Macaca mulatta, Hepatocyte; settings: rhesus monkey, 3 h
# Cytochrome P450 3A4, sequence (P08684 whole entry): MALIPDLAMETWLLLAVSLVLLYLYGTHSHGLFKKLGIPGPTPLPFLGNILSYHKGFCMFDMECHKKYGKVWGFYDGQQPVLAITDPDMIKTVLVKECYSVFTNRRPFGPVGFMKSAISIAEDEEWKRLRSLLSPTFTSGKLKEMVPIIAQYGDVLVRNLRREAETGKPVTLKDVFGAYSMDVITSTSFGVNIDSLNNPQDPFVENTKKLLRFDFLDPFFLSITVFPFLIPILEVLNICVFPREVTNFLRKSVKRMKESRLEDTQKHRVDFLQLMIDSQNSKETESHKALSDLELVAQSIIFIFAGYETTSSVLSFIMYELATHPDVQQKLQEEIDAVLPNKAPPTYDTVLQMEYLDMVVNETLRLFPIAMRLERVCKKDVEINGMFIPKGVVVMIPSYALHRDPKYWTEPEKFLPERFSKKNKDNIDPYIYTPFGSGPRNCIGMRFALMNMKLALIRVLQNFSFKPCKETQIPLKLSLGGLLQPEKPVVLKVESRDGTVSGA
compound,measurement,setting,value
CC(=O)O[C@@]12CO[C@@H]1C[C@H](O)[C@@]1(C)C(=O)[C@H](O)C3=C(C)[C@@H](OC(=O)[C@H](O)[C@@H](NC(=O)OC(C)(C)C)c4ccccc4)C[C@@](O)([C@@H](OC(=O)c4ccccc4)[C@H]21)C3(C)C [DOCETAXEL ANHYDROUS],Activity,4T1 [1],inactive
same,half-life,[2],217 min
same,Activity,4T1 [3],inactive
same,Activity,4T1 [4],inactive
same,Activity,[5],Non-Toxic
CC(=O)O[C@@]12CO[C@@H]1C[C@H](O)[C@@]1(C)C(=O)[C@H](O)C3=C(C)[C@@H](OC(=O)[C@H](OC(=O)CCC(=O)NCCCC[C@H](NC(=O)CC[C@@H](NC(=O)[C@H](C)NC(=O)/C=C/c4ccc(F)cc4Cl)C(N)=O)C(=O)O)[C@@H](NC(=O)OC(C)(C)C)c4ccccc4)C[C@@](O)([C@@H](OC(=O)c4ccccc4)[C@H]21)C3(C)C,Tmax,[6],30 min
same,Drug uptake,[7],Active
same,Tmax,[8],4.98 min
same,Activity,4T1 [9],Active
same,Stability,[10],Stable
same,Activity,4T1 [11],Active
same,Vd,[12],0.08 L/kg
same,Activity,4T1 [13],Active
same,half-life,[14],7.8 min
same,Tmax,[15],30 min
same,AUC(0-inf),[16],20800 ng·h/mL
same,AUC(0-t) at 24 h,[17],1590 ng·h/mL
same,AUC(0-t) at 24 h,[18],52300 ng·h/mL
same,Stability,[19],Stable
same,MRT inf,[20],28.2 min
same,Tmax,[21],30 min
same,Tmax,[22],30 min
same,AUC(0-inf),[23],1630 ng·h/mL
same,clearance,[24],4.56 mL/min/kg
same,Drug uptake,[25],Active
same,AUC(0-inf),[26],20300 ng·h/mL
same,Vd,[27],0.096 L/kg
same,clearance,[28],7.73 mL/min/kg
same,Tmax,[29],30 min
same,half-life,[30],29 min
same,MRT inf,[31],13.1 min
same,inhibition (INH),Cytochrome P450 3A4,Not Active
same,IC50,NCI-H460,16.3 nM
same,Vd,[32],0.087 L/kg
same,Drug metabolism,[33],Metabolite_Detected
